# Cneo AK release – Cryptococcus neoformans cell lysis inducers, primary screen, AK release luminescence, single concentration; C. neoformans lysis, adenylate kinase release luminescence, 4 h; normalised: neutral wells 0, clomiphene wells 100; lysis activity, % at 15 µM; 0.2% of 360,000 active; AID 651654, 2012;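 active = mean lysis activity across replicates of at least 80%, whatever share of replicates individually reach that level; inactive = mean lysis activity below 80%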
#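 Material: C. neoformans cells; Schedule: 4 h static compound exposure, 37 °C, read 1 h post-reagent; Measured by: adenylate kinase release luminescence; Read-out: signal increase indicating cell lysis; Controls: Clomiphene as positive lysis control.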
# Xi reactivation – activators of inactive X chromosome reactivation, primary screen, imaging, XiGFP fibroblasts, GFP high-content imaging, set 2; 0.055% of 360,000 active; AID 743238, 2013; activation, % at 7.58 µM; XiGFP mouse fibroblasts, % GFP-positive cells imaging, 3 d; cells co-treated with 5-aza-dC sensitizer; scaled so ellipticine positive control = 100%;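 active = mean normalized replicate activation at least 10% and every replicate at or above 10%; inconclusive = only one of the two criteria met; inactive = mean below 10% and not all replicates reach 10%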;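 note: 0% = median of on-plate neutral control wells and 100% = ellipticine 6 µM median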
#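 Material: XiGFP fibroblasts, SV40-immortalized. Buffer or medium: DMEM plus 5-aza-dC sensitizer. Compound: single concentration per compound, delivered by pin transfer. Times: 3 days compound exposure. Controls: ellipticine 6 µM.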
# DENV2 CPE – inhibitors of DENV2 cytopathic effect, primary screen, cell-based, plate reader, single concentration | DENV2-infected cells, cytopathic effect rescue | CPE inhibition, % at 9.99 µM | 1.7% of 350,000 active; in the data active = CPE inhibition above about 20%, passing the limit was not always enough; inconclusive = no clear call, values can overlap the other calls; tested in BHK-21 cells;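 note: 0% = median of neutral control wells and 100% = median of positive control wells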
# Statin myotox sup – suppressors of statin myotoxicity in C2C12 myotubes, primary screen, cell-based, single point, plate reader; rescue of ATP level, % at 7.49 µM; 0.78% of 330,000 active; C2C12 myotubes + simvastatin, ATP luminescence, 48 h; scaled: DMSO 0, geranylgeraniol control 100;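 active = mean ATP rescue above about 67%, or every replicate alone reaching that limit, limit read from the data, passing the limit was not always enough; inconclusive = no clear call, values can overlap the other calls; inactive = mean under the limit and some replicate under it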;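 note: myotubes were challenged with 10 µM simvastatin during compound exposure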
# The depositor's hits bear a star; ? = inconclusive; nt = not tested or not shown. Sampled rows, rich in hits. Any-hit rate of the full collection: about 2.1%.
SMILES,Cneo AK release,Xi reactivation,DENV2 CPE,Statin myotox sup
O=C(C[C@H]1C=C[C@H](NC(=O)c2cccc(F)c2)[C@H](CO)O1)NCCN1CCCC1,-4,0,4,-2
C[C@H](CO)N1C[C@H](C)[C@@H](CN(C)Cc2ccc(Cl)c(Cl)c2)Oc2ccc(NS(=O)(=O)c3cccs3)cc2CC1=O,-1,0,10,?
C[C@@H]1CN([C@H](C)CO)C(=O)c2cc(-c3ccc(F)cc3)cnc2O[C@H]1CN(C)CC1CCCCC1,106*,0,-1,-36
O=C(C[C@H]1CC[C@@H](NC(=O)c2ccccc2)[C@H](CO)O1)NCc1ccc(Oc2ccccc2)cc1,0,0,-2,13
COc1ccccc1N1CCN(S(=O)(=O)CCNC(=O)CCc2ccccc2)CC1,-1,0,119*,18
CO[C@H]1CN(C)C(=O)c2ccc(NC(=O)CC(F)(F)F)cc2OC[C@H](C)N(C(=O)C2CCOCC2)C[C@H]1C,nt,0,24*,nt
C[C@@H]1CCCCO[C@@H](CN(C)C(=O)NC2CCCCC2)[C@H](C)CN([C@H](C)CO)C(=O)c2cc(NS(=O)(=O)c3ccc(F)cc3)ccc2O1,-4,0,14,nt
COc1ccc(S(=O)(=O)Nc2cccc3c2O[C@H](CN(C)S(=O)(=O)c2ccc(Cl)cc2)[C@@H](C)CN([C@@H](C)CO)C3=O)cc1,-1,1,16,-10
CC(N)c1csc(Nc2ccc(C(=O)NCCCO)cn2)n1 (stereo not given),-2,0,30*,10
COc1ccc(-c2oc3ccccc3c2C#Cc2cncn2C)cc1,-3,0,70*,-54
O=C1[C@@H](Cc2ccc(C(F)(F)F)cc2)CCn2cc(nn2)COC[C@@H]2CCCCN12,nt,0,nt,nt
CCNC(=O)C[C@H]1CC[C@@H](NC(=O)NC2CCCCC2)[C@H](CO)O1,97*,0,-2,-3
CCN=C1NC(c2ccccc2C(F)(F)F)C(C(=O)OC)=C(C)N1C (stereo not given),nt,0,21*,nt
Cc1noc(C)c1S(=O)(=O)Nc1cccc2c1O[C@H](CN(C)C(=O)NC(C)C)[C@H](C)CN([C@H](C)CO)C2=O,41,0,3,nt
Cc1ccc(S(=O)(=O)N2CCN(C(=O)COC(=O)/C=C/c3ccc(F)cc3)CC2)c(C)c1,-4,0,5,13
C#CCN1C=C(C(=O)OCC)C(C)N(Cc2ccccc2I)S1(=O)=O (stereo not given),0,0,74*,-8
C[C@@H]1CCCCO[C@H](CN(C)C)[C@@H](C)CN([C@@H](C)CO)C(=O)c2cc(NC(=O)c3ccccc3)ccc2O1,nt,1,nt,42
O=C(OCC(=O)N1CCc2ccccc21)[C@@H]1CCCN1S(=O)(=O)c1ccccc1F,-1,0,49*,2
O/N=C\c1ccccc1Oc1ccc(F)cc1,nt,0,-15,nt
C[C@@H](NC(=O)C[C@H]1C[C@@H]2c3cc(NC(=O)NC4CCCC4)ccc3O[C@@H]2[C@H](CO)O1)c1ccccc1,2,1,6,-6
O=C(Nc1ccc(N2CCOCC2)cc1)c1ccncc1,8,nt,nt,nt
Cc1ccc(C2=NOC(C)(c3nnc(-c4ccncc4)o3)C2)cc1 (stereo not given),1,0,58*,-6
CNC(=O)C[C@H]1CC[C@@H]2[C@H](COc3ccc(NC(=O)c4cscn4)cc3C(=O)N2C)O1,5,0,29*,-14
COc1ccc(Oc2coc3c(CN(C)C)c(O)ccc3c2=O)cc1,-7,nt,nt,118*
Cc1noc(C)c1NC(=O)N(C)C[C@@H]1Oc2c(NC(=O)Nc3ccc4c(c3)OCO4)cccc2C(=O)N([C@@H](C)CO)C[C@@H]1C,-7,0,1,-15

# Assay outcomes as filed in PubChem.
